The values below come from ChEMBL document CHEMBL1152519, “Synthesis, structural activity-relationships, and biological evaluation of novel amide-based allosteric binding site antagonists in NR1A/NR2B N-methyl-D-aspartate receptors” (Bioorg Med Chem, 2009).

The target of series [1] is Glutamate NMDA receptor; GRIN1/GRIN2B (Homo sapiens, UniProt Q05586+Q13224). Put plainly: Antagonist activity at human recombinant NR1/NR2B receptor expressed in frog oocytes assessed as inhibition of glutamate/glycine-induced current by two electrode voltage clamp method. The series is classed as functional, cell-based, Oocyte. The method, boiled down: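 Human NR1/NR2B cRNA injected into Xenopus oocytes. Two-electrode voltage clamp at −40 mV, 23 °C, 2–7 d after injection. Glutamate/glycine (50–100 μM/30 μM) applied, then with 5–8 compound concentrations. Bath contains 10 μM EDTA; leak-corrected.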
Sequence of Glutamate NMDA receptor; GRIN1/GRIN2B (Q13224 whole entry, other chains not shown): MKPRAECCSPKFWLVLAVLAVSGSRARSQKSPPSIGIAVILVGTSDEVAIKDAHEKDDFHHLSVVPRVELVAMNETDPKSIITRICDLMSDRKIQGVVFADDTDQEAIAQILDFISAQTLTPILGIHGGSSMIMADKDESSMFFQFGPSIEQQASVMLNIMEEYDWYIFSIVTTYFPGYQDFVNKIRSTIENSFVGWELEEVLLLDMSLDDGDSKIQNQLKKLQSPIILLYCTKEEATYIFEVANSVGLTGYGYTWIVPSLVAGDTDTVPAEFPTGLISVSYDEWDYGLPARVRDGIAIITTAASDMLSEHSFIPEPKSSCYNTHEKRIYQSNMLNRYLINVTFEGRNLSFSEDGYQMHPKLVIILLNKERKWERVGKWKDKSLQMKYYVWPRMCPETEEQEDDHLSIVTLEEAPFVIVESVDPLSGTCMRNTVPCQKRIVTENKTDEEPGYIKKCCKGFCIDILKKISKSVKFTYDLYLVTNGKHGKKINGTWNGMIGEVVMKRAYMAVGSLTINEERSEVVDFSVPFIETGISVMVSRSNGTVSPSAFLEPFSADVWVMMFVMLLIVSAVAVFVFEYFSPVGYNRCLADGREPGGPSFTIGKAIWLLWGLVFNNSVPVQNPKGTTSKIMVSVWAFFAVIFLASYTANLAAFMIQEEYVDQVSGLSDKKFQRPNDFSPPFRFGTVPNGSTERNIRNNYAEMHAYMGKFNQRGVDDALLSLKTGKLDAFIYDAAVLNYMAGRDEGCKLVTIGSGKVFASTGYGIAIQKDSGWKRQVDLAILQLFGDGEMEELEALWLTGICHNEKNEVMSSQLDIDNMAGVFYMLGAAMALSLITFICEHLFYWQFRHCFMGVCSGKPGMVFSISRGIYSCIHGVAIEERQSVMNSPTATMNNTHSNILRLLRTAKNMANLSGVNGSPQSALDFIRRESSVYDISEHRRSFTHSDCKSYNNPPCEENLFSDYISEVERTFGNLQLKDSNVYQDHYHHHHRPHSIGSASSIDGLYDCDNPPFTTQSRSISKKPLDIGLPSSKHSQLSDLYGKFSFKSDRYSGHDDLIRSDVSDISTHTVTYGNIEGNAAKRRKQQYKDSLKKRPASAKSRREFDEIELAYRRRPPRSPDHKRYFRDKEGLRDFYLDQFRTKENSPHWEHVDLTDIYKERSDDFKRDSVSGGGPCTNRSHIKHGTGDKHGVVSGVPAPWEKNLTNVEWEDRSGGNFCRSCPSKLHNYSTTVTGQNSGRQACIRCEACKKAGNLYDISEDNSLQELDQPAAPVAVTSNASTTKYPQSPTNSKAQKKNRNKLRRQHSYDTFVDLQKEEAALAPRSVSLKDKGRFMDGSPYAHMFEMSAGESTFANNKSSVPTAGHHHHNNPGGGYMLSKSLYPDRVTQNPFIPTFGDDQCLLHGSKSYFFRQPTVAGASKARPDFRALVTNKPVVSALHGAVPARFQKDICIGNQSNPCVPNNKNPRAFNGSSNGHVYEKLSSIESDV

Series [2] addresses Adrenergic receptor alpha-1 (Rattus norvegicus) (UniProt P15823+P23944+P43140). Put plainly: Displacement of [3H]prazosin from alpha1 adrenergic receptor in Wistar rat brain membrane at 3 uM. The series is classed as cell membranes. The method, boiled down: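 Wistar rat brain membranes. Percent displacement of 0.25 nM [3H]prazosin by 3 μM compound, run in duplicate.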
Series [3] addresses Glutamate receptor ionotropic, kainate 2 (Rattus norvegicus) (UniProt P42260). Put plainly: Antagonist activity at rat recombinant GluR6 expressed in Xenopus laevis oocytes assessed as inhibition of concanavalin A/glutamate-induced current at 3 uM by two electrode voltage clamp method relative to control. The series is classed as functional, cell-based. The settings on record: Oocyte. Put shortly:
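Oocytes expressing homomeric GluR6 (5–10 ng cRNA) pretreated 5 min with 10 μM concanavalin-A. Currents evoked by 100 μM glutamate at −40 mV, with or without 3 μM compound, and given as percent of control. Mean ± SEM of 4–10 oocytes; paired t-test.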

Series [4] concerns the target Ionotropic glutamate receptor NMDA 1/2D (Rattus norvegicus) (UniProt P35439+Q62645). Description: Antagonist activity at rat recombinant NR1/NR2D receptor expressed in Xenopus laevis oocytes assessed as inhibition of glutamate/glycine-induced current at 3 uM by two electrode voltage clamp method relative to control. The series is classed as functional, cell-based. Conditions: Oocyte. The method, boiled down: (§1)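 Xenopus oocytes injected with NR1-1a (3–5 ng) plus NR2A, 2B, 2C or 2D cRNA (7–10 ng), kept at 15 °C. Voltage clamp at −40 mV. Responses to 50 μM glutamate + 30 μM glycine with 3 μM compound, as % of response without compound. NR2A oocytes pre-loaded with 50 μM BAPTA-AM. Mean ± SEM, 4–10 oocytes; paired t-test.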

Series [5] concerns the target Glutamate NMDA receptor; Grin1/Grin2a (Rattus norvegicus) (UniProt P35439+Q00959). Description: Antagonist activity at rat recombinant NR1/NR2A receptor expressed in Xenopus laevis oocytes assessed as inhibition of glutamate/glycine-induced current at 3 uM by two electrode voltage clamp method relative to control. The series is classed as functional, cell-based. The settings on record: Oocyte. Put shortly: as §1

For series [6], the target named is Glutamate NMDA receptor; Grin1/Grin2b (Rattus norvegicus) (UniProt P35439+Q00960). Put plainly: Antagonist activity at rat recombinant NR1/NR2B receptor expressed in Xenopus laevis oocytes assessed as inhibition of glutamate/glycine-induced current at 3 uM by two electrode voltage clamp method relative to control. The series is classed as functional, cell-based. The settings on record: Oocyte. The method, boiled down: as §1

Series [7] can be described thus: Selectivity ratio of IC50 for mouse NR1/NR2B receptor D101A mutant to IC50 for wild type rat NR1/NR2B receptor.
The target of series [8] is Glutamate NMDA receptor; Grin1/Grin2c (Rattus norvegicus) (UniProt P35439+Q00961). Description: Antagonist activity at rat recombinant NR1/NR2C receptor expressed in Xenopus laevis oocytes assessed as inhibition of glutamate/glycine-induced current at 3 uM by two electrode voltage clamp method relative to control. The series is classed as functional, cell-based. The settings on record: Oocyte. Put shortly: as §1

For series [9], the target named is Glutamate receptor 1 (Rattus norvegicus) (UniProt P19490). Put plainly: Antagonist activity at rat recombinant GluR1 expressed in Xenopus laevis oocytes assessed as inhibition of glutamate-induced current at 3 uM by two electrode voltage clamp method relative to control. The series is classed as functional, cell-based. Conditions: Oocyte. The method, boiled down:
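GluR1 homomers expressed from 5–10 ng cRNA in Xenopus oocytes. Clamped at −40 mV. Currents evoked by 100 μM glutamate with 3 μM compound, expressed as % of control without compound. Mean ± SEM, 4–10 oocytes; paired t-test.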

For series [10], the target named is T1, hERG (KCNH2) (Homo sapiens, UniProt Q12809). Put plainly: Displacement of [3H]astemizole from human recombinant ERG expressed in HEK293 cells at 10 uM. The series is classed as cell-based. The settings on record: HEK293 cells expressing human recombinant ERG, probe [3H]astemizole, read-out: Activity.
T1 sequence (Q12809 whole entry): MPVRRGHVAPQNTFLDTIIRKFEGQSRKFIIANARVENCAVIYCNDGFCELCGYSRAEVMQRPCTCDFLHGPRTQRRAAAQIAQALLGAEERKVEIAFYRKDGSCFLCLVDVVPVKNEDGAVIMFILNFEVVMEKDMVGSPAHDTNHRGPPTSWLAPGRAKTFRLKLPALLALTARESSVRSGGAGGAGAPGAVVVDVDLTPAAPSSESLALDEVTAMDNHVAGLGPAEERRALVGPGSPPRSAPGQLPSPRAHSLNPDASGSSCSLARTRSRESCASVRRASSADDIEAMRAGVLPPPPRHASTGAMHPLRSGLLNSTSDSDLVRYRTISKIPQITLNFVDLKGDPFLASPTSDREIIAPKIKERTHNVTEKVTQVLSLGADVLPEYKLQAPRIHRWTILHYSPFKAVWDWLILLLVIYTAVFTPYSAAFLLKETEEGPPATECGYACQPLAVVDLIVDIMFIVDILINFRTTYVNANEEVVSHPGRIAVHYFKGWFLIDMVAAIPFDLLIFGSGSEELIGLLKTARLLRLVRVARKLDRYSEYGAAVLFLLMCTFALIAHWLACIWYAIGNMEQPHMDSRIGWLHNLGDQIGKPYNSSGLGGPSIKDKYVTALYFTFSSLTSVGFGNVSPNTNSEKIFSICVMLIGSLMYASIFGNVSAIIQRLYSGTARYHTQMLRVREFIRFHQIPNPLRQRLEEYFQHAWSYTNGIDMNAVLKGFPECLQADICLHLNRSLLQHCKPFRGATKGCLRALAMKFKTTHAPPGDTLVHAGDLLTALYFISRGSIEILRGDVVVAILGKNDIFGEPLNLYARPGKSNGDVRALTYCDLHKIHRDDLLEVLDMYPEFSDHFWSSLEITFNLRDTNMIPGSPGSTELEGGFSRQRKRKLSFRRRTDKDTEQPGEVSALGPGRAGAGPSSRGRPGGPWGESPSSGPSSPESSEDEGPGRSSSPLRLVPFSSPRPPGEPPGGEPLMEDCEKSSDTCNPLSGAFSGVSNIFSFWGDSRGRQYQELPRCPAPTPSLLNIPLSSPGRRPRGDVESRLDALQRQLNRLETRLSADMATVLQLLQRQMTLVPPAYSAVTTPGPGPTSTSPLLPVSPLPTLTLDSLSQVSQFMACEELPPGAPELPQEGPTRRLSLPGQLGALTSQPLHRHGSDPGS
In series [11] the target is Voltage-gated inwardly rectifying potassium channel KCNH2 (Homo sapiens, UniProt Q12809). Put plainly: Displacement of [3H]astemizole from human recombinant ERG expressed in HEK293 cells. The series is classed as cell-based.
Series [12] has as its target T1, hERG (KCNH2). Description: Displacement of [3H]astemizole from human recombinant ERG expressed in HEK293 cells at 3 uM. The series is classed as cell-based. Conditions: HEK293 cells expressing human recombinant ERG, probe [3H]astemizole, read-out: Activity. Put shortly:
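Membranes from HEK293 cells expressing human hERG. Ligand 1.5 nM [3H]-astemizole; displacement at a single test-compound concentration, run in duplicate.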

In series [13] the test system is MDCK. Put plainly: Apparent permeability from apical to basolateral side of MDR1-expressing MDCK cells at 5 uM after 2 hrs by LC-MS/MS analysis. The series is classed as ADME, cell-based, Canis lupus familiaris. Conditions: dog. The method, boiled down:
(§2)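 MDR1-MDCK monolayers grown 7–11 days on Transwells. Compound at 5 μM in HBSS pH 7.4 (final DMSO ≤1%) added apically (A–B) or basally (B–A). Incubated 2 h at 37 °C; both compartments quantified by LC–MS/MS against a >4-point calibration. Papp given in ×10−6 cm/s; efflux ratio = B–A/A–B. Duplicates.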

In series [14] the test system is MDCK. Put plainly: Apparent permeability from basolateral to apical side of MDR1-expressing MDCK cells at 5 uM after 2 hrs by LC-MS/MS analysis. Conditions: dog. The series is classed as ADME, cell-based, Canis lupus familiaris. Put shortly: as §2
The target of series [15] is Glutamate receptor ionotropic, NMDA 2B (Rattus norvegicus, UniProt Q00960). Put plainly: Displacement of [3H]ifenprodil form NR2B receptor in Wistar rat cerebral cortex membrane. The series is classed as tissue-based.
In series [16] the test system is MDCK. Description: Efflux ratio of permeability from basolateral to apical over apical to basolateral side in MDR1-expressing MDCK cells at 5 uM after 2 hrs by LC-MS/MS analysis. The series is classed as ADME, cell-based, Canis lupus familiaris. Conditions: dog.

Structures are written as SMILES.

Sequence of Glutamate receptor ionotropic, kainate 2 (Rattus norvegicus) (P42260 whole entry): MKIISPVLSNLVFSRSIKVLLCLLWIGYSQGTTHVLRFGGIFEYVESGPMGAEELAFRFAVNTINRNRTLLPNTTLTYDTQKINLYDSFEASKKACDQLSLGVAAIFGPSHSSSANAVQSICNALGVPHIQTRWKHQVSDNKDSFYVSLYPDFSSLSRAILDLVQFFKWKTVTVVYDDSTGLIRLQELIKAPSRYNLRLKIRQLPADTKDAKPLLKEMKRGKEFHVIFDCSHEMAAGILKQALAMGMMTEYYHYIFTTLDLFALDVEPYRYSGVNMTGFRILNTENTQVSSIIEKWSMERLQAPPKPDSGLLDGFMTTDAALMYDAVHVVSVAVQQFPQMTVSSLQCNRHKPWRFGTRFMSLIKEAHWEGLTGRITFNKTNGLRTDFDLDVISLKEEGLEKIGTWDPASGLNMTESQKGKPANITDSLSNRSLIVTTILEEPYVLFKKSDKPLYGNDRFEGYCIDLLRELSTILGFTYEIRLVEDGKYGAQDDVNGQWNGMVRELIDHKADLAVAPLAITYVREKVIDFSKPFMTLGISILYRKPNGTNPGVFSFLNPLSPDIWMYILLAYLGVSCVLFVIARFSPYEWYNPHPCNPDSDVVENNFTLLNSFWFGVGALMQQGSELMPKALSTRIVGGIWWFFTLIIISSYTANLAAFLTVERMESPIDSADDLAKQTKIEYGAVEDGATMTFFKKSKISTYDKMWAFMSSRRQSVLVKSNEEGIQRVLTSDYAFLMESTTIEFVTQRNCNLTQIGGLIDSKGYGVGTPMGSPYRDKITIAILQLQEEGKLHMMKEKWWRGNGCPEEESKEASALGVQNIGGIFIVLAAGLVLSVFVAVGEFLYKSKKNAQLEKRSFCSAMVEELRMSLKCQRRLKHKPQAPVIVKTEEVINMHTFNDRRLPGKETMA
Sequence of Glutamate receptor 1 (Rattus norvegicus) (P19490 whole entry): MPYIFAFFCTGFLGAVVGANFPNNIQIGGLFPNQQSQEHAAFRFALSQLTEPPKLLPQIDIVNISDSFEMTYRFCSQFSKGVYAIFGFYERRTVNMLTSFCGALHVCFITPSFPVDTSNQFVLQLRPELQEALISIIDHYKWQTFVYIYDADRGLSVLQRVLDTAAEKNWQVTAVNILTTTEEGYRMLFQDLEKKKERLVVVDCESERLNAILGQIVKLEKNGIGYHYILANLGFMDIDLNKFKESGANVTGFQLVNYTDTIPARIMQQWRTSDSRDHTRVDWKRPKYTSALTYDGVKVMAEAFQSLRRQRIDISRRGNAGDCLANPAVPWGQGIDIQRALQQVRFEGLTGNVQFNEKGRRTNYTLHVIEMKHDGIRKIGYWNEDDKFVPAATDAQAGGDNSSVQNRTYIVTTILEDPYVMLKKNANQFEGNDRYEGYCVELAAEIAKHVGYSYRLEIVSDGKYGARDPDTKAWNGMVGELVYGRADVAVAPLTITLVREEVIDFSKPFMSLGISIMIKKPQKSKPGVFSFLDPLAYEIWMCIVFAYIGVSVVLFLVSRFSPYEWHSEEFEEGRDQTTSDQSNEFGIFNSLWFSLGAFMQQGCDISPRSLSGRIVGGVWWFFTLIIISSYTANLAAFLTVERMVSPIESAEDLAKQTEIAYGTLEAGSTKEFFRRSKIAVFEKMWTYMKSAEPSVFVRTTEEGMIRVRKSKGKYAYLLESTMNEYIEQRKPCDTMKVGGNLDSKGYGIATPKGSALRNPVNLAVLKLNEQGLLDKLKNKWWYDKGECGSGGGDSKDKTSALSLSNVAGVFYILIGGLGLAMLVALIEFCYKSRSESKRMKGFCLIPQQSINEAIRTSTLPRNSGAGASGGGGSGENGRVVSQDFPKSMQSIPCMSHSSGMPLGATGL

`CS(=O)(=O)Nc1ccc(CCC(=O)NNC(=O)Nc2ccc(Cl)c(Cl)c2)cc1`: the IC50 in [1] worked out at 28 nM. The Activity in series [2] was 5%. For the same compound, the % response in series [3] turned out to be 99%; in series [4] it was 91%; in series [5] it was 101%; in [6], 6%; in [8], 96%; in series [9], 100%. Moreover, in [7], the Ratio IC50 turned out to be 51. Besides, the inhibition at 10 µM on hERG (KCNH2) [10] was 3%.
Consider `CS(=O)(=O)Nc1ccc(CCC(=O)NC/C=C/c2ccc(Cl)c(Cl)c2)cc1`, for which the Ki in [11] turned out to be 3000 nM. Also, in [1], the IC50 worked out at 50 nM. The compound further returned an Activity in series [2] of 16%. The inhibition at 3 µM at hERG (KCNH2) [12] is 47%. Moreover, the % response in [3] came out at 100%; in series [4] it was 88%; in series [5] it was 99%; in series [6], 18%; in [8], 95%; in series [9], 104%.
As for `CS(=O)(=O)Nc1ccc(OCCN2CCN(c3ccc(Cl)c(Cl)c3)C2=O)cc1`, the results for the Papp in the series on MDCK [13] and in the series with MDCK [14] were 12.9 ×10⁻⁶ cm/s and 40.2 ×10⁻⁶ cm/s, respectively. Besides, the IC50 in [1] amounted to 730 nM. The Activity in series [2] came to 23%. Besides, the % response was 103% in [3]; 98% in series [4]; 105% in series [5]; 20% in [6]; 98% in series [8]; 98% in series [9]. This compound came in with an inhibition constant Ki in series [15] of 300 nM. The Ratio in the series on MDCK [16] was determined as 3.1. Further, the inhibition at 10 µM at hERG (KCNH2) [10] came to 71%.
On to `CS(=O)(=O)Nc1ccc(OCC(=O)N2CCN(c3ccc(Cl)c(Cl)c3)CC2)cc1`, for which the Papp in the series with MDCK [13] was found to be 4.76 ×10⁻⁶ cm/s; with MDCK [14] it was 42.4 ×10⁻⁶ cm/s. Besides, in series [1], the IC50 stood at 166 nM. The Activity in [2] is 90%. In addition, the % response amounted to 101% in [3]; 106% in [4]; 89% in series [5]; 18% in [6]; 94% in series [8]; 101% in series [9]. In [15], the Ki is 817 nM. Besides, the inhibition at 10 µM on hERG (KCNH2) [10] is 93%.
